core dimer inh: HCV core protein dimerization inhibition. 300,000 compounds, 0.33% hits. TR-FRET GST/Flag-core106 dimerization, 1536-well. AID 1899. inhibition, % at 5 µM;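 active = inhibition above the mean of all tested compounds plus 3 SD, set per screening campaign, cut at about 45% in these data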
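Assay system: tagged HCV core106 pair (GST and Flag); medium: KF-containing HEPES buffer, pH 7.45, DTT, CHAPS, BSA; also added: Eu donor and XL665 acceptor anti-tag antibodies; dosing: 5 µM single dose; timing: compound-protein-antibody incubation 4 h at 22.5 °C; signal: TR-FRET 671 and 617 nm emission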
PABP FP inh: PABP-poly(A) binding inhibition; AID 2014; PABP-poly(A) RNA binding, fluorescence polarization; P11940; inhibition, % at 35 µM; 290,000 compounds, 1% hits;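 also: calls also rest on retests at 20 µM and on dose response follow-up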
Target sequence (P11940 whole entry, looked up): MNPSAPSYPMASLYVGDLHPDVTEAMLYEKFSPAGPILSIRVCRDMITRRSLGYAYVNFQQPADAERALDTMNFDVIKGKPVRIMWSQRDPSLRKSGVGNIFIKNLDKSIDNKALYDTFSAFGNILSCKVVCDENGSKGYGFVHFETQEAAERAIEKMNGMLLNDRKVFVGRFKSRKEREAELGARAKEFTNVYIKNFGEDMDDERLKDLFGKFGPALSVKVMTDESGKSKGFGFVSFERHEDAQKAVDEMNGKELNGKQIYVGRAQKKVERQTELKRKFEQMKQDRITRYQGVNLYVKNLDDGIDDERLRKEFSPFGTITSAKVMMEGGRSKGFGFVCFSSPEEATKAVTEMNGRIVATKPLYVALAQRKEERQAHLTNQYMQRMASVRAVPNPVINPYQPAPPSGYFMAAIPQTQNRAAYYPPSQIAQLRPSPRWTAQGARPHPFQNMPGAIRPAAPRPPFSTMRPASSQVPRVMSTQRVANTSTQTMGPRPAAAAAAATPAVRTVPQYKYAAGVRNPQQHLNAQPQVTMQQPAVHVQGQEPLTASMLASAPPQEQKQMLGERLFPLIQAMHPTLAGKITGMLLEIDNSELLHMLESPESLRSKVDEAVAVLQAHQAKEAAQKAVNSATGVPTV
MLLE-PAM2 inh: inhibitors of microRNA-mediated deadenylation, human PABP1 MLLE binding; GST-MLLE / FITC-PAM2 fluorescence polarization; AID 588489; P11940; inhibition, % at 20 µM; 360,000 compounds, 0.36% hits; in the data active = inhibition above about 35%, passing the limit was not always enough;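 also: plate controls were DMSO wells with GST-MLLE for no effect and wells lacking GST-MLLE protein for full effect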
NS3 helicase inh: HCV NS3 helicase inhibition; NS3 helicase DNA unwinding, Cy5 molecular beacon fluorescence; inhibition, % at 10.9 µM; 290,000 compounds, 0.56% hits; AID 1800;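 active = inhibition above the mean of all tested compounds plus 3 SD, set per campaign, cut at about 35% in these data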;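 also: 0% = DMSO wells and 100% = thioflavine S control wells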
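Assay system: hepatitis C virus NS3 helicase domain fragment enzyme. Also added: annealed dual-labelled DNA beacon duplex, ATP-started. Timing: 1 h reaction at 25 °C, ATP-initiated. Technique: Cy5 fluorescence at 0 and 60 min, beacon hairpin quenching. Evaluation: % inhibition of unwinding. Replication: one well per compound.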
DNA FID counter: displaces DNA intercalator in HCV helicase counter-screen | DNA fluorescent intercalator displacement, fluorescence | inhibition, % at 7.9 µM | 290,000 compounds, 0.17% hits; in the data active = inhibition above about 37%;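 also: 0% = vehicle and 100% = reference compound; higher means more ethidium bromide displaced from hairpin DNA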
eIF4H inh: inhibitors of RNA binding by human eIF4H; Q15056; eIF4H fluorescence polarization binding assay; inhibition, % at 35 µM; 290,000 compounds, 0.94% hits; AID 2012;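 also: calls also rest on retests at 20 µM and on dose response follow-up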
Numbers without * were called inactive; ! = not active in a repeat. In the library only some 2% were active in any assay of this set; here they are far more common. Unless noted, no rule for the calls is given here.

What do the screens show for `CN(C)CCC#CC(O)(c1ccccc1)c1ccccc1`?
core dimer inh: -8.7; PABP FP inh: 75.7*; MLLE-PAM2 inh: 3.9; NS3 helicase inh: -13.2; DNA FID counter: 4.4; eIF4H inh: 6.6*

How did Cc1ccc(NC(=S)Nc2ccccn2)cc1C do in these assays?
core dimer inh: 1.7; PABP FP inh: -1.7; MLLE-PAM2 inh: 40.5*; NS3 helicase inh: -13.4; DNA FID counter: -4.0; eIF4H inh: 1.1

How did O=c1c2cc(Cl)ccc2[nH]c(=S)n1Cc1ccco1 do in these assays?
core dimer inh: -8.0; PABP FP inh: 9.4; MLLE-PAM2 inh: -74.5; NS3 helicase inh: 8.3; DNA FID counter: 1.5; eIF4H inh: 9.5

What do the screens show for `CCOC(=O)C1CCCN(C(=O)c2ccccc2SCCOC)C1` (stereo unspecified)?
core dimer inh: 0.8; PABP FP inh: 7.1; MLLE-PAM2 inh: 40.3*; NS3 helicase inh: -0.2; DNA FID counter: -13.9; eIF4H inh: 8.4

How did Fc1ccc(SCCc2ccncc2)cc1 do in these assays?
core dimer inh: -1.3; PABP FP inh: -10.6; MLLE-PAM2 inh: 42.8*!; NS3 helicase inh: -0.7; DNA FID counter: -3.8; eIF4H inh: -2.7

How did N#CC1=C(N)OC2=C(C(=O)CC(c3ccco3)C2)C1c1ccc(OCc2c(F)cccc2Cl)cc1 (stereo unspecified) do in these assays?
core dimer inh: 36.0; PABP FP inh: 11.6; MLLE-PAM2 inh: -21.9; NS3 helicase inh: 30.3; DNA FID counter: -34.4; eIF4H inh: -0.6

Results for Cc1ccc(O)c(C=Nc2cc(C)ccc2O)c1 ?
core dimer inh: -12.7; PABP FP inh: 117.8; MLLE-PAM2 inh: 3.8; NS3 helicase inh: 28.0; DNA FID counter: -6.1; eIF4H inh: 67.5

What do the screens show for `O=C(CSc1nc2[nH]ncc2c(=O)[nH]1)Nc1cc(C(F)(F)F)ccc1Cl`?
MLLE-PAM2 inh: 1.0

What do the screens show for `O=[N+]([O-])c1cccc(-c2nnc(-c3ccccc3)o2)c1`?
core dimer inh: 3.6; PABP FP inh: 9.6; MLLE-PAM2 inh: 12.6; NS3 helicase inh: 0.8; DNA FID counter: 2.9; eIF4H inh: -4.2

How did O=C(O)C1Sc2[nH]c(=O)sc2C2c3cc(Cl)ccc3OC(=O)C12 (stereo unspecified) do in these assays?
core dimer inh: -3.2; PABP FP inh: 73.5*; MLLE-PAM2 inh: 15.0; NS3 helicase inh: 26.4; DNA FID counter: -1.0; eIF4H inh: 14.3

What do the screens show for `NNc1nc2sc3c(c2c(=O)[nH]1)CCc1ccccc1-3`?
core dimer inh: 11.2; PABP FP inh: active; MLLE-PAM2 inh: -15.7; NS3 helicase inh: 12.6; DNA FID counter: -1.4; eIF4H inh: 101.0*

What do the screens show for `CCN(CC)c1ccc(C(=O)NNC(=O)CNC(=O)c2ccco2)cc1`?
MLLE-PAM2 inh: 1.9

Results for O=C(CCN1C(=O)/C(=C\C=C\c2ccccc2)SC1=S)Nc1cccc(C(=O)O)c1 ?
core dimer inh: 26.8; PABP FP inh: 77.9*; MLLE-PAM2 inh: -7.0; NS3 helicase inh: -8.8; DNA FID counter: 3.2; eIF4H inh: 88.2*

Results for CCOc1ccc2[nH]c(=O)c(C(c3nnnn3Cc3ccco3)N3CCN(C)CC3)cc2c1 (stereo unspecified) ?
core dimer inh: -2.7; PABP FP inh: 28.6; MLLE-PAM2 inh: -13.8; NS3 helicase inh: -2.9; DNA FID counter: -5.0; eIF4H inh: 39.4

What do the screens show for `O=C1CCCC2=C1Sc1ccccc1N2`?
core dimer inh: -22.7; PABP FP inh: 36.0; MLLE-PAM2 inh: 42.6*; NS3 helicase inh: -9.4; DNA FID counter: -7.9; eIF4H inh: 43.3

Results for CCCS(=O)(=O)NC(=O)C1(C)CCCN(C(=O)c2cc(-c3cccs3)oc2C)C1 (stereo unspecified) ?
MLLE-PAM2 inh: 11.7

Results for Cc1cccc(N(C)C(=O)CCS(=O)(=O)c2cc3c(cc2Cl)NC(=O)CO3)c1 ?
core dimer inh: -9.5; PABP FP inh: -3.1; MLLE-PAM2 inh: 39.3*; NS3 helicase inh: -10.1; DNA FID counter: -20.0; eIF4H inh: -14.4

What do the screens show for `CC1(C(=O)NCc2ccccc2Br)CCN1C(=O)Cc1ccc(-c2ccccc2)cc1` (stereo unspecified)?
MLLE-PAM2 inh: 6.2

Screening data: PubChem, several laboratories
